Compound activity: PubChem, The Scripps Research Institute Molecular Screening Center
A selection: hits, their analogues and other compounds. The true share with any hit is near 0.58%.
TRPML3 agonist: human TRPML3 channel agonists, primary screen, cell-based, HEK293 TRPML3-YFP, Fluo-8 calcium fluorescence, 3 µM; Mucolipin-3 (Homo sapiens), Q8TDD5; 100% = the carbachol control signal; activation, % at 3 µM; actives 0.29% (n = 220,000);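 active means activation above its plate's cutoff, the mean activation of the plate's test wells plus 3 SD, cut at about 12% in these data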
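system = HEK293 cells stably carrying human TRPML3-YFP | doses = one concentration, 3 µM nominal, 0.3% DMSO | timing = dye loading 1 h 37 °C then 30 min ambient, 125 s read | detection = Fluo-8 calcium dye fluorescence, ex 470-495, em 515-575 nm | benchmarks = high control carbachol 87 µM, low control DMSO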
OXTR ag: human OXTR agonists, primary screen, fluorescence, CHO-OTR cells, Fluo-8 calcium. actives 0.32% (n = 320,000). activation, % at 3 µM. AID 2435, 2010. Fluo-8 calcium fluorescence; normalized: DMSO 0%, oxytocin 100%;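 active means activation above the mean of all tested compounds plus 3 SD, cutoff set per screening run, cut at about 20% in these data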;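 further: peak over basal fluorescence ratio from a 100 s FLIPR kinetic read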
TRPN1 ag: zebrafish TRPN1 channel agonists, primary screen, cell-based, HEK293, calcium fluorescence; HEK293 zebrafish TRPN1-YFP, Fluo-8 calcium fluorescence; 100% = response to 87 µM carbachol; transient receptor potential cation channel N1 (TRPN1/NompC), Danio rerio; activation, % at 3 µM; actives 0.18% (n = 220,000);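 active means activation above its plate's cutoff, the mean activation of test wells on that plate plus 3 SD, cut at about 19% in these data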
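System: zebrafish TRPN1-YFP in HEK293 cells / Dosing: 3 µM single point / Timing: dye loading 1 h at 37 °C, then 30 min room temperature / Signal: Fluo-8 calcium fluorescence, excitation 470-495 nm, emission 515-575 nm / Read-out basis: percent activation from peak over basal fluorescence ratio, control-normalized / Control set: high carbachol 87 µM, low DMSO alone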
OXTR potentiate: human OXTR potentiators, primary screen, fluorescence, CHO-OTR cells, Fluo-8 calcium. Oxytocin receptor (Homo sapiens), P30559. Fluo-8 calcium fluorescence, potentiator mode; 0% = oxytocin EC15, 100% = EC100. activation, % at 3 µM. actives 0.061% (n = 320,000). AID 2445, 2010;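 active means activation above that plate's cutoff, the mean activation of tested compounds plus 3 SD, cut at about 6.6% in these data, passing the limit was not always enough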
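test system = CHO-OTR cells, human receptor | compound = single-point 3.0 µM | schedule = 6 min compound pre-incubation at room temperature, 100 s kinetic read | signal = Fluo-8 no-wash calcium dye fluorescence, excitation 470-495 nm, emission 515-575 nm | repeats = single well per compound, singlicate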
V1R ag counter: agonists of human V1a receptor, primary screen, counter-screen for OXTR agonist project, fluorescence, CHO-V1R cells; AID 2797, 2010; activation, % at 3 µM; actives 0.25% (n = 320,000); Fluo-8 calcium fluorescence, agonist mode; 0% DMSO, 100% 3 nM vasopressin; Vasopressin V1a receptor (Homo sapiens), P37288;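 active means activation above the mean activation of all tested compounds plus 3 SD, per screening run, cut at about 20% in these data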;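 further: signal is peak over basal fluorescence ratio across a 100 second FLIPR read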
Target sequence (P37288 whole entry, looked up): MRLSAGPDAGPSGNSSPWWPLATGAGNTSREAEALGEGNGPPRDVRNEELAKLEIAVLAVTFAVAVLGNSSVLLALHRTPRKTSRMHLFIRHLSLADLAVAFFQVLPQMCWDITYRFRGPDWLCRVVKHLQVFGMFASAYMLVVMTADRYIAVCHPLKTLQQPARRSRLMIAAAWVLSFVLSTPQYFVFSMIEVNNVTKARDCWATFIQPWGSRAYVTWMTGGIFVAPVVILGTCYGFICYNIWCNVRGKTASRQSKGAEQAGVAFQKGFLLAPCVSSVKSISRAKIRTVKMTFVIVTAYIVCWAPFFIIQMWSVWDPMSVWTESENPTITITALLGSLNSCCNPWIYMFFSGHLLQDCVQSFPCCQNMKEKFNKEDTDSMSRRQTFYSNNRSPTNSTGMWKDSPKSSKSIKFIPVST
Numbers stand for hits.

How did Cc1cccc(C(=O)NNC(=S)NC(=O)c2ccccc2)c1 do in these assays?
OXTR ag: 83; OXTR potentiate: inactive; V1R ag counter: 108

What do the screens show for `O=C(Nc1ccc(OCc2ccccc2)cc1)c1cccnc1`?
TRPML3 agonist: inactive; OXTR ag: 21; TRPN1 ag: inactive; OXTR potentiate: inactive; V1R ag counter: 22

How did Cc1cc(C)cc(-n2nnnc2SCC(=O)Nc2nc(-c3ccc(F)cc3)cs2)c1 do in these assays?
TRPML3 agonist: inactive; OXTR ag: inactive; TRPN1 ag: inactive; OXTR potentiate: inactive; V1R ag counter: inactive

Results for CNc1ccc2c3c(cccc13)C(=O)N(C)C2=O ?
OXTR ag: 192; OXTR potentiate: inactive; V1R ag counter: 314

What do the screens show for `O=C(NCc1ccco1)c1ccccc1NS(=O)(=O)c1ccc(Cl)s1`?
TRPML3 agonist: inactive; OXTR ag: inactive; TRPN1 ag: inactive; OXTR potentiate: inactive; V1R ag counter: inactive

Results for CCCOC(=O)Nc1cc(OC)ccc1[N+](=O)[O-] ?
TRPML3 agonist: inactive; OXTR ag: inactive; TRPN1 ag: inactive; OXTR potentiate: inactive; V1R ag counter: inactive

What do the screens show for `O=C(NNC(=S)NC(=O)C12CC3CC(CC(C3)C1)C2)c1ccncc1`?
TRPML3 agonist: 54; OXTR ag: 61; TRPN1 ag: 85; OXTR potentiate: inactive; V1R ag counter: 71

How did Oc1c(Cl)cc(Cl)cc1CNn1cnnc1 do in these assays?
TRPML3 agonist: inactive; OXTR ag: inactive; TRPN1 ag: inactive; OXTR potentiate: inactive; V1R ag counter: inactive

Results for Cc1ccc(OCCOC(=O)c2cccc(S(=O)(=O)N3CC(C)OC(C)C3)c2)cc1 (configuration not stated) ?
OXTR ag: inactive; OXTR potentiate: inactive; V1R ag counter: inactive

Results for Cc1cccc(C(=O)NNC(=S)NC(=O)c2cccs2)c1 ?
OXTR ag: 65; OXTR potentiate: inactive; V1R ag counter: 63

How did COc1ccc(C)cc1NC(=O)c1ccccc1NS(=O)(=O)c1ccc(Cl)s1 do in these assays?
TRPML3 agonist: 14; OXTR ag: inactive; TRPN1 ag: 22; OXTR potentiate: inactive; V1R ag counter: inactive

Results for CCc1c(O)cc2n(c1=O)-c1ccc(Cl)cc1C2(C)C ?
TRPML3 agonist: inactive; OXTR ag: inactive; TRPN1 ag: inactive; OXTR potentiate: inactive; V1R ag counter: inactive

How did O=C(Cc1ccccc1)Nc1ccccc1C(=O)N1CCN(c2ccccc2)CC1 do in these assays?
OXTR ag: inactive; OXTR potentiate: inactive; V1R ag counter: inactive

What do the screens show for `COc1cc(/C=C/C(O)=C/C(=O)/C=C/c2ccc(O)cc2)ccc1O`?
OXTR ag: 22; OXTR potentiate: inactive; V1R ag counter: 21

How did CCC(C)C(NC(=O)c1ccccc1NC(=O)c1ccc(OC)cc1)C(=O)NCCCn1ccnc1 (configuration not stated) do in these assays?
OXTR ag: inactive; OXTR potentiate: inactive; V1R ag counter: inactive

How did O=C(Nc1cc(S(=O)(=O)N2CCCCC2)ccc1N1CCCCC1)c1ccncc1 do in these assays?
TRPML3 agonist: inactive; OXTR ag: inactive; TRPN1 ag: inactive; OXTR potentiate: inactive; V1R ag counter: inactive

Results for Cc1n[nH]c(C)c1N1C(=O)c2cccc3c(N4CCCCCC4)ccc(c23)C1=O ?
TRPML3 agonist: 86; OXTR ag: 146; TRPN1 ag: 125; OXTR potentiate: inactive; V1R ag counter: 150

What do the screens show for `COC(=O)C1(c2ccccc2)NC(c2cccs2)C2C(=O)N(c3ccccc3)C(=O)C21` (configuration not stated)?
TRPML3 agonist: inactive; OXTR ag: 23; TRPN1 ag: inactive; OXTR potentiate: inactive; V1R ag counter: 21

Results for Cc1ccc(NC(=O)c2ccccc2NS(=O)(=O)c2ccc(Cl)s2)cc1 ?
TRPML3 agonist: 13; OXTR ag: inactive; TRPN1 ag: 27; OXTR potentiate: inactive; V1R ag counter: inactive

What do the screens show for `Cc1ccsc1/C=C/C1=Cc2c(sc(NC(=O)CSc3n[nH]c(N)n3)c2C#N)C(C)(C)C1`?
TRPML3 agonist: inactive; OXTR ag: 46; TRPN1 ag: inactive; OXTR potentiate: inactive; V1R ag counter: inactive

How did COC(=O)c1cccc(NC(=O)Nc2ccc(Cl)cc2)c1 do in these assays?
TRPML3 agonist: inactive; OXTR ag: inactive; TRPN1 ag: 21; OXTR potentiate: inactive; V1R ag counter: inactive

What do the screens show for `COC(=O)C1=NN(C(=O)c2cccc(Br)c2)C(O)(c2ccc(Cl)cc2)C1` (configuration not stated)?
TRPML3 agonist: inactive; OXTR ag: inactive; TRPN1 ag: 21; OXTR potentiate: inactive; V1R ag counter: inactive

How did COc1cc(C)c(CN2CCC(n3nccc3NC(=O)C3CCOC3)CC2)cc1C (configuration not stated) do in these assays?
OXTR ag: inactive; OXTR potentiate: inactive; V1R ag counter: inactive

How did O=C1OC(/C(=C\Nc2cc(Cl)ccc2O)[N+](=O)[O-])c2ccccc21 (configuration not stated) do in these assays?
TRPML3 agonist: inactive; OXTR ag: inactive; TRPN1 ag: inactive; OXTR potentiate: inactive; V1R ag counter: inactive

Results for CCOC(=O)C1CCN(C(c2cccnc2)c2c(NC(=O)c3ccco3)sc(C)c2C)CC1 (configuration not stated) ?
TRPML3 agonist: inactive; OXTR ag: inactive; TRPN1 ag: inactive; OXTR potentiate: 12; V1R ag counter: inactive

What do the screens show for `O=C1/C(=C/c2ccccc2)Nc2ccccc21`?
TRPML3 agonist: inactive; OXTR ag: 46; TRPN1 ag: inactive; OXTR potentiate: inactive; V1R ag counter: 42

Results for O=C(O)CCC(=O)Nc1nnc(C(F)(F)F)s1 ?
TRPML3 agonist: inactive; OXTR ag: inactive; TRPN1 ag: inactive; OXTR potentiate: inactive; V1R ag counter: inactive

Results for O=c1cc(CN2CCOCC2)c2cc(Cl)ccc2o1 ?
OXTR ag: inactive; OXTR potentiate: inactive; V1R ag counter: inactive

How did CSc1cccc(NC(=O)Nc2ccccc2C(N)=O)c1 do in these assays?
TRPML3 agonist: inactive; OXTR ag: inactive; TRPN1 ag: inactive; OXTR potentiate: inactive; V1R ag counter: inactive

Results for CCOC(=O)C1=NN(C(=O)c2ccc(OC)cc2)C(O)(c2ccc(Cl)cc2)C1 (configuration not stated) ?
TRPML3 agonist: inactive; OXTR ag: inactive; TRPN1 ag: inactive; OXTR potentiate: inactive; V1R ag counter: inactive

How did CCN(CC)c1ccc(/C=C(\C#N)C(=O)c2ccc(Br)cc2)cc1 do in these assays?
TRPML3 agonist: inactive; OXTR ag: 133; TRPN1 ag: inactive; OXTR potentiate: inactive; V1R ag counter: 70

Results for COc1ccc(OC)c(S(=O)(=O)Nc2ccc3[nH]c(=O)[nH]c3c2)c1 ?
OXTR ag: inactive; OXTR potentiate: inactive; V1R ag counter: inactive

What do the screens show for `COc1cc(C(=O)NCC(=O)N2CCN(S(=O)(=O)c3ccccc3C(F)(F)F)CC2)cc(OC)c1OC`?
OXTR ag: inactive; OXTR potentiate: inactive; V1R ag counter: inactive

Results for CC1=CC(C)(C)N(C(=O)CSc2nnc(C)s2)c2ccc(C)cc21 ?
TRPML3 agonist: inactive; OXTR ag: inactive; TRPN1 ag: inactive; OXTR potentiate: inactive; V1R ag counter: inactive
